Values joined by “and” are separate entries in the source; they are usually repeats but may differ in a detail not shown here. Equal values may be shown once.
Tests used:
[1] = Partition coefficient (logP); assay type: physicochemical; conditions: octanol/water
[2] = system: Mus musculus; test: Antidepressant activity was measured by the prevention of tetrabenazine (TBZ) induced ptosis in mice after intraperitoneal administration of the compound.; assay type: functional; conditions: ip
In short: (§1)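 Mice given compound ip in 1% methylcellulose (10 mL/kg), 30 min before tetrabenazine 40 mg/kg base ip; solvent+TBZ control per test. Ptosis scored 30 min after TBZ (+1 min) as 100/50/0% (closed/half/open), not normalized.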

[3] = Acute toxicity in mice, after intraperitoneal administration.; assay type: organism-based; conditions: mouse, in vivo, ip
In short: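 Mice, groups of 10, given compound suspended in 1% methylcellulose ip at 10 mL/kg, then housed with food and water ad libitum. Observed hourly up to 6 h; deaths recorded at 24 and 48 h.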

[4] = species on record: Rattus norvegicus; test: Compound was tested for inhibition of uptake of [14C]5-HT (5-HT) into rat whole brain, in vitro.; assay type: functional
In short: (§2)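 Rat brain synaptosomes (Whittaker method) incubated with labelled monoamine (1 × 10^-7 mol final) at 37 °C with or without drug. [14C]NE and [14C]5-HT uptake in Krebs-Henseleit bicarbonate pH 7.4 with 11 mmol glucose; [3H]DA uptake in phosphate buffer, corpus striatum synaptosomes. Time: 5 min whole brain, 10 min hypothalamus. Nonspecific binding at 0 °C; membrane filtration, scintillation counting; IC50 from 3–4 concentrations, at least triplicate.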

[5] = species on record: Rattus norvegicus; test: Compound was tested for inhibition of uptake of [14C]norepinephrine (NE) into rat brain hypothalamus, in vitro.; assay type: functional; in short: as §2
[6] = species on record: Rattus norvegicus; test: Compound was tested for inhibition of uptake of [3H]dopamine (DA) into rat corpus striatum, in vitro.; assay type: functional; in short: as §2
[7] = system: Rattus norvegicus; test: Ability to inhibit re uptake of [14C]norepinephrine in synaptosomes from rat whole brain, was determined 1 h after peroral administration of 80 mg of compound.; assay type: functional, organism-based
In short: (§3)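 Ex vivo/in vitro: rats dosed orally or ip, killed 1 h later; whole-brain synaptosomes from a pool of n=3 rats; [14C]NE or [14C]5-HT uptake (Krebs-Henseleit bicarbonate, pH 7.4, 11 mmol glucose; 1 × 10^-7 mol labelled amine, 37 °C, 5 min), filtration, scintillation counting; quadruplicate determinations, mean ± SD as % of control-animal uptake.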

[8] = system: Rattus norvegicus; test: Ability to inhibit re uptake of [14C]-5-HT in synaptosomes from rat whole brain, was determined 1 h after intraperitoneal administration of 80 mg of compound.; assay type: functional; in short: as §3
[9] = system: Rattus norvegicus; test: Ability to inhibit re uptake of [14C]5-HT in synaptosomes from rat whole brain, was determined 1 h after peroral administration of 80 mg of compound.; assay type: functional, organism-based; in short: as §3
[10] = system: Rattus norvegicus; test: Ability to inhibit re uptake of [14C]norepinephrine in synaptosomes from rat whole brain, was determined 1 hr after intraperitoneal administration of 80 mg of compound.; assay type: functional; in short: as §3
[11] = Therapeutic index (TI), ratio of LD50 and ED50 (TBZ) in mice after i.p. administration; conditions: mouse, in vivo, ip
[12] = system: Mus musculus; test: Prevention of tetrabenazine induced ptosis in mice following i.p. administration.; assay type: functional; conditions: ip; in short: as §1
[13] = species on record: Rattus norvegicus; test: Compound was tested for inhibition of uptake of [14C]5-HT (5-HT) into rat whole brain, in vitro; Not determined.; assay type: functional; in short: as §2
[14] = species on record: Rattus norvegicus; test: Compound was tested for inhibition of uptake of [14C]norepinephrine (NE) into rat brain hypothalamus, in vitro; Not determined.; assay type: functional; in short: as §2

Structure (SMILES) | LD50 [3] [mg/kg] | selectivity ratio [11] | ED50 [12] [mg/kg] | IC50 [13] | IC50 [14] | further results
Cc1ccc([C@@H]2c3cc(O)ccc3[C@H]3NCCC[C@@H]23)cc1N | 210 | 70 |  |  |  | logP [1]: 2.33; ED50 [2]: 3 mg/kg; IC50 [4]: 430 nM; IC50 [5]: 40 nM; IC50 [6]: 100 nM; Uptake [7]: > 90% and 83.5% and 88.1%; Uptake [8]: > 90%; Uptake [9]: > 90%; Uptake [10]: 80% and > 90% and 87.7%
Cc1ccc([C@@H]2c3ccccc3[C@@H]3[C@H]2CCCN3C)cc1 | 232 | 77 | 3 |  |  | logP [1]: 3.83; IC50 [4]: > 100000 nM; IC50 [5]: 65 nM; IC50 [6]: 90 nM; Uptake [7]: > 90% (2×) and 76.3%; Uptake [8]: > 90%; Uptake [9]: > 90% (2×) and 88.1%
Cc1ccc([C@@H]2c3ccccc3[C@H]3NCCC[C@@H]23)cc1N | 40 | 20 | 2 |  |  | 
CNCCCN1c2ccccc2CCc2ccccc21 [DESIPRAMINE] |  |  |  |  |  | IC50 [4]: 11 nM; IC50 [5]: 25 nM
Oc1ccc([C@H]2c3ccccc3[C@H]3NCCC[C@@H]23)cc1 |  |  |  | No compound available | No compound available | 
c1ccc([C@@H]2c3ccccc3[C@H]3NCCC[C@@H]23)cc1 | 27 | 39 | 0.7 |  |  | IC50 [4]: ~100000 nM; IC50 [5]: 18 nM; IC50 [6]: 20 nM
Cc1ccccc1[C@@H]1c2ccccc2[C@@H]2[C@H]1CCCN2C | 106 |  | > 40 |  |  | 
COc1cc2c(cc1OC)[C@@H]1[C@@H](CCCN1C)[C@@H]2c1ccccc1 |  |  |  | No compound available | No compound available | 
COc1cc2c(cc1OC)[C@H]1NCCC[C@H]1[C@@H]2c1ccccc1 |  |  |  | No compound available | No compound available | 
Cc1cccc([C@@H]2c3ccccc3[C@H]3NCCC[C@@H]23)c1 | 21 |  | 0.3 |  |  | 
COc1ccc2c(c1)[C@@H](c1ccc(C(C)C)cc1)[C@@H]1CCCN[C@H]21 |  |  |  | No compound available | No compound available | 
CCCCOc1ccc([C@@H]2c3ccccc3[C@H]3NCCC[C@@H]23)cc1 | 46 | 46 |  |  |  | ED50 [2]: 1 mg/kg
CN1CCC[C@H]2[C@@H](c3ccc(N)cc3)c3ccccc3[C@H]21 | 7 | 14 | 0.5 |  |  | 
c1ccc2c(c1)[C@@H](c1ccncc1)[C@@H]1CCCN[C@H]21 | 20 | 10 |  |  |  | ED50 [2]: 2 mg/kg
CN1CCC[C@H]2[C@H](c3ccc(O)cc3)c3ccccc3[C@H]21 | 178 | 36 |  |  |  | ED50 [2]: 5 mg/kg
COc1ccc2c(c1)[C@@H](c1ccc(N(C)C)cc1)[C@@H]1CCCN[C@H]21 |  |  |  | No compound available | No compound available | 
Oc1ccc([C@@H]2c3ccccc3[C@H]3NCCC[C@@H]23)cc1 | 30 | 15 |  |  |  | ED50 [2]: 2 mg/kg
COc1cc2c(cc1OC)[C@H]1NCCC[C@H]1[C@@H]2c1cccnc1 |  |  |  | No compound available | No compound available | 
Nc1cccc([C@H]2c3ccccc3[C@H]3NCCC[C@@H]23)c1 | 28 |  | 2 |  |  | 
CN1CCC[C@H]2[C@@H](c3ccc(O)cc3)c3ccccc3[C@H]21 |  |  |  | No compound available | No compound available | 
Cc1ccc([C@H]2c3cc(O)ccc3[C@H]3NCCC[C@@H]23)cc1N | 67 |  |  |  |  | ED50 [2]: 10 mg/kg
COc1ccc2c(c1)[C@@H](c1ccc(N)cc1)[C@@H]1CCCN[C@H]21 | 60 | 60 | 1 |  |  | 
COc1ccc2c(c1)[C@@H](c1ccc(C)cc1)[C@@H]1CCCN[C@H]21 |  |  |  | No compound available | No compound available | 

Source: ChEMBL document CHEMBL1122631, “2,3,4,4a,5,9b-Hexahydro-1H-indeno[1,2-b]pyridines: potential antidepressants” (J Med Chem, 1984)
